Measured values from ChEMBL document CHEMBL1124476, “1-(2-aminoethyl)-6-aryl-4H- [1,2,4]triazolo[4,3-a][1,4]benzodiazepines with diuretic and natriuretic activity” (J Med Chem, 1989).

Columns and labels:
Rattus norvegicus [1] = species on record: Rattus norvegicus; test: […]; type: ADME, organism-based, Urine; set-up: dose 0.3 mg/kg, route oral; details: in vivo, po, 0.3 mg/kg
How it was run: (§1)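 Dose-response test in male Sprague-Dawley rats of about 160 g, fasted 24 h, with water withheld 1½ h before and during the test. Each rat got a single gavage of 25 mL/kg 0.9% saline with 0.5% carboxymethylcellulose carrying the agent (0.3–100 mg/kg range). Rats were housed two per metabolism cage, and urine was collected for 5 h. Mean urine volume (mL) was compared with controls (P < 0.05).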

Rattus norvegicus [2] = test: Mean excretion of sodium in conscious rats at a dose of 30 mg/kg given orally; type: ADME, organism-based; set-up: dose 30 mg/kg, route oral; details: in vivo, po
How it was run: (§2)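 Male Sprague-Dawley rats, about 160 g, fasted 24 h and water withheld 1 1/2 h beforehand; food and water withheld during the test. Dosing by gavage with 25 mL/kg 0.9% saline containing 0.5% (carboxymethyl)cellulose, agent dissolved or suspended. Three cages of two rats each per dose, held in metabolism cages. Urine collected over 5 h. Volume given in mL, Na+ in mequiv. Significance versus control at P < 0.05.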

[3] = Diuretic activity at 40 mg/kg (screening dose-84.7 umol/kg) in […] in a two stage experiment; T/C1.2 = urine vol of treated rats / urine vol of control rats; type: functional
How it was run: (§3)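 40 mg/kg given by gavage in 25 mL/kg 0.9% saline with 0.5% (carboxymethyl)cellulose. Four rats per agent, two per metabolism cage; 20 controls; 5 h urine. T/C = treated/control urine volume. Stage-1 T/C of 1.66 or more leads to stage 2; product T/C1·T/C2 of 3.34 or more counts as active.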

Rattus norvegicus [4] = test: Mean excretion of potassium in conscious rats at a dose of 3.0 mg/kg given orally; type: ADME, organism-based; set-up: dose 3 mg/kg, route oral; details: in vivo, po
How it was run: (§4)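 Secondary dose-response in male Sprague-Dawley rats (~160 g), fasted and hydrated as in the primary screen. Oral gavage at 0.3-100 mg/kg in 25 mL/kg saline/0.5% CMC, three cages of two rats per dose. Urine collected 5 h; Na, K, Cl, HCO3 measured. Values are mean excretion (mequiv), compared with controls at P < 0.05.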

Rattus norvegicus [5] = test: Mean excretion of […] in conscious rats at a dose of 1.0 mg/kg given orally; type: ADME, organism-based; set-up: dose 1 mg/kg, route oral; details: in vivo, po; how it was run: as §2
Rattus norvegicus [6] = test: Mean excretion of sodium in conscious rats at a dose of 100 mg/kg given orally; type: ADME, organism-based; set-up: dose 100 mg/kg, route oral; details: in vivo, po; how it was run: as §2
Rattus norvegicus [7] = species on record: Rattus norvegicus; test: […]; type: ADME, organism-based, Urine; set-up: dose 30 mg/kg, route oral; details: in vivo, po, 30 mg/kg; how it was run: as §2
Rattus norvegicus [8] = test: Mean excretion of potassium in conscious rats at a dose of 0.3 mg/kg given orally; type: ADME, organism-based; set-up: dose 0.3 mg/kg, route oral; details: in vivo, po; how it was run: as §4
Rattus norvegicus [9] = test: Mean excretion of chloride in conscious rats at a dose of 100 mg/kg given orally; type: ADME, organism-based; set-up: dose 100 mg/kg, route oral; details: in vivo, po; how it was run: as §4
Rattus norvegicus [10] = test: Mean excretion of chloride in conscious rats at a dose of 1.0 mg/kg given orally; type: ADME, organism-based; set-up: dose 1 mg/kg, route oral; details: in vivo, po; how it was run: as §4
[11] = Diuretic activity at 40 mg/kg (screening dose 84.7 umol/kg) in […] in a one stage experiment; T/C = urine vol of treated rats / urine vol of control rats; type: functional; how it was run: as §3
Rattus norvegicus [12] = species on record: Rattus norvegicus; test: […]; type: ADME, organism-based, Urine; set-up: dose 1 mg/kg, route oral; details: in vivo, po, 1 mg/kg; how it was run: as §1
Rattus norvegicus [13] = species on record: Rattus norvegicus; test: […]; type: ADME, organism-based, Urine; set-up: dose 10 mg/kg, route oral; details: in vivo, po, 10 mg/kg; how it was run: as §2
Rattus norvegicus [14] = test: Mean excretion of potassium in conscious rats at a dose of 10 mg/kg given orally; type: ADME, organism-based; set-up: dose 10 mg/kg, route oral; details: in vivo, po; how it was run: as §4
Rattus norvegicus [15] = test: Mean excretion of potassium in conscious rats at a dose of 100 mg/kg given orally; type: ADME, organism-based; set-up: dose 100 mg/kg, route oral; details: in vivo, po; how it was run: as §4
Rattus norvegicus [16] = species on record: Rattus norvegicus; test: […]; type: ADME, organism-based, Urine; set-up: dose 100 mg/kg, route oral; details: in vivo, po, 100 mg/kg; how it was run: as §2
Rattus norvegicus [17] = test: Mean excretion of chloride in conscious rats at a dose of 10 mg/kg given orally; type: ADME, organism-based; set-up: dose 10 mg/kg, route oral; details: in vivo, po; how it was run: as §4
Rattus norvegicus [18] = test: Mean excretion of sodium in conscious rats at a dose of 10 mg/kg given orally; type: ADME, organism-based; set-up: dose 10 mg/kg, route oral; details: in vivo, po; how it was run: as §2
Rattus norvegicus [19] = test: Mean excretion of chloride in conscious rats at a dose of 30 mg/kg given orally; type: ADME, organism-based; set-up: dose 30 mg/kg, route oral; details: in vivo, po; how it was run: as §4
Rattus norvegicus [20] = test: Mean excretion of Cl- in conscious rats at a dose of 0.3 mg/kg given orally; type: ADME, organism-based, Urine; set-up: dose 0.3 mg/kg, route oral; details: in vivo, po; how it was run: as §1
Rattus norvegicus [21] = test: Mean excretion of chloride in conscious rats at a dose of 3.0 mg/kg given orally; type: ADME, organism-based; set-up: dose 3 mg/kg, route oral; details: in vivo, po; how it was run: as §4
Rattus norvegicus [22] = test: Mean excretion of potassium in conscious rats at a dose of 30 mg/kg given orally; type: ADME, organism-based; set-up: dose 30 mg/kg, route oral; details: in vivo, po; how it was run: as §4
Rattus norvegicus [23] = test: Mean excretion of potassium in conscious rats at a dose of 1.0 mg/kg given orally; type: ADME, organism-based; set-up: dose 1 mg/kg, route oral; details: in vivo, po; how it was run: as §4
Rattus norvegicus [24] = test: Mean excretion of sodium in conscious rats at a dose of 0.3 mg/kg given orally; type: ADME, organism-based; set-up: dose 0.3 mg/kg, route oral; details: in vivo, po; how it was run: as §2
Rattus norvegicus [25] = test: Mean excretion of sodium in conscious rats at a dose of 3.0 mg/kg given orally; type: ADME, organism-based; set-up: dose 3 mg/kg, route oral; details: in vivo, po; how it was run: as §2
Rattus norvegicus [26] = species on record: Rattus norvegicus; test: […]; type: ADME, organism-based, Urine; set-up: dose 3 mg/kg, route oral; details: in vivo, po, 3 mg/kg; how it was run: as §2
[27] = Diuretic activity at 40 mg/kg (screening dose-94.6 umol/kg) in […] in a one stage experiment; T/C = urine vol of treated rats / urine vol of control rats; type: functional; how it was run: as §3
[28] = Diuretic activity at 40 mg/kg (screening dose 84 umol/kg) in […] in a one stage experiment; T/C = urine vol of treated rats / urine vol of control rats; type: functional; how it was run: as §3
[29] = Diuretic activity at 40 mg/kg (screening dose-97.3 umol/kg) in […] in a two stage experiment; T/C1.2 = urine vol of treated rats / urine vol of control rats; type: functional; how it was run: as §3
[30] = Diuretic activity at 40 mg/kg (screening dose-97.3 umol/kg) in […] in a one stage experiment; T/C = urine vol of treated rats / urine vol of control rats; type: functional; how it was run: as §3
[31] = Diuretic activity at 40 mg/kg (screening dose-75 umol/kg) in […] in a two stage experiment; T/C1.2 = urine vol of treated rats / urine vol of control rats; type: functional; how it was run: as §3
[32] = Diuretic activity at 40 mg/kg (screening dose-75 umol/kg) in […] in a one stage experiment; T/C = urine vol of treated rats / urine vol of control rats; type: functional; how it was run: as §3
[33] = Diuretic activity at 40 mg/kg (screening dose-82.4 umol/kg) in […] in a one stage experiment; T/C = urine vol of treated rats / urine vol of control rats; type: functional; how it was run: as §3

SMILES | Mean urine volume (Rattus norvegicus [1]) | Mean excretion of Na+ (Rattus norvegicus [2]) | Mean excretion of K+ (Rattus norvegicus [4]) | Mean excretion of Na+ (Rattus norvegicus [5]) | Mean excretion of Na+ (Rattus norvegicus [6]) | Mean urine volume (Rattus norvegicus [7]) | Mean excretion of K+ (Rattus norvegicus [8]) | Mean excretion of Cl- (Rattus norvegicus [9]) | Mean excretion of Cl- (Rattus norvegicus [10]) | Mean urine volume (Rattus norvegicus [12]) | Mean urine volume (Rattus norvegicus [13]) | Mean excretion of K+ (Rattus norvegicus [14]) | Mean excretion of K+ (Rattus norvegicus [15]) | Mean urine volume (Rattus norvegicus [16]) | Mean excretion of Cl- (Rattus norvegicus [17]) | Mean excretion of Na+ (Rattus norvegicus [18]) | Mean excretion of Cl- (Rattus norvegicus [19]) | Mean excretion of Cl- (Rattus norvegicus [20]) | Mean excretion of Cl- (Rattus norvegicus [21]) | Mean excretion of K+ (Rattus norvegicus [22]) | also measured
CN(C)CC(c1ccccc1Cl)c1nnc2n1-c1ccc(Cl)cc1C(c1ccccc1)=NC2 (stereo unspecified) | 5.36 mL | 1.22 m equiv | 0.22 m equiv | 0.93 m equiv | 1.76 m equiv | 6.73 mL | 0.25 m equiv | 1.69 m equiv | 0.93 m equiv | 4.54 mL | 5.37 mL | 0.21 m equiv | 0.22 m equiv | 9.85 mL | 1.13 m equiv | 1.03 m equiv | 1.21 m equiv | 1.08 m equiv | 0.84 m equiv | 0.16 m equiv | T/C 1.2 [3]: 3.77; T/C 1 [11]: 1.67; Mean excretion of K+ (Rattus norvegicus [23]): 0.24 m equiv; Mean excretion of Na+ (Rattus norvegicus [24]): 1 m equiv; Mean excretion of Na+ (Rattus norvegicus [25]): 0.81 m equiv; Mean urine volume (Rattus norvegicus [26]): 4.67 mL
CN(C)CC(CN(C)C)c1nnc2n1-c1ccc(Cl)cc1C(c1ccccc1)=NC2 | – | – | – | – | – | – | – | – | – | – | – | – | – | – | – | – | – | – | – | – | T/C 1 [27]: 1.22
CN(C)CC(c1ccc(Cl)cc1)c1nnc2n1-c1ccc(Cl)cc1C(c1ccccc1)=NC2 (stereo unspecified) | – | – | – | – | – | – | – | – | – | – | – | – | – | – | – | – | – | – | – | – | T/C 1 [28]: 0.9
CN(C)CCc1nnc2n1-c1ccc(Br)cc1C(c1ccccn1)=NC2 | 5.94 mL | 1.03 m equiv | 0.39 m equiv | 0.6 m equiv | 1.26 m equiv | 8.05 mL | 0.38 m equiv | 1.21 m equiv | 0.7 m equiv | 4.69 mL | 5.63 mL | 0.33 m equiv | 0.41 m equiv | 11.02 mL | 0.81 m equiv | 0.77 m equiv | 1.05 m equiv | 0.81 m equiv | 0.84 m equiv | 0.37 m equiv | T/C 1.2 [29]: 3.46; T/C 1 [30]: 1.75; Mean excretion of K+ (Rattus norvegicus [23]): 0.32 m equiv; Mean excretion of Na+ (Rattus norvegicus [24]): 0.74 m equiv; Mean excretion of Na+ (Rattus norvegicus [25]): 0.79 m equiv; Mean urine volume (Rattus norvegicus [26]): 5.53 mL
CN(C)CC(c1ccccc1)c1nnc2n1-c1ccc(I)cc1C(c1ccccc1)=NC2 (stereo unspecified) | 5.09 mL | 1.98 m equiv | 0.23 m equiv | 0.65 m equiv | 2.09 m equiv | 12.9 mL | 0.18 m equiv | 1.82 m equiv | 0.7 m equiv | 4.8 mL | 10.8 mL | 0.19 m equiv | 0.24 m equiv | 14.57 mL | 1.5 m equiv | 1.64 m equiv | 1.73 m equiv | 0.8 m equiv | 0.76 m equiv | 0.24 m equiv | T/C 1.2 [31]: 9.39; Mean excretion of K+ (Rattus norvegicus [23]): 0.25 m equiv; Mean excretion of Na+ (Rattus norvegicus [24]): 0.75 m equiv; Mean excretion of Na+ (Rattus norvegicus [25]): 0.66 m equiv; Mean urine volume (Rattus norvegicus [26]): 4.86 mL; T/C 1 [32]: 3.26
CN(C)CC(c1ccccc1)c1nnc2n1-c1ccc(S(C)(=O)=O)cc1C(c1ccccc1)=NC2 (stereo unspecified) | – | – | – | – | – | – | – | – | – | – | – | – | – | – | – | – | – | – | – | – | T/C 1 [33]: 0.7
